Measurements as given in ChEMBL document CHEMBL1154778, “Synthesis and biological evaluation of C-5 methyl substituted 4-arylthio and 4-aryloxy-3-Iodopyridin-2(1H)-one type anti-HIV agents” (J Med Chem, 2009).

Key:
[1] = tested on: Human immunodeficiency virus 1; assay: Antiviral activity against HIV1 HXB2 harboring 227C mutant reverse transcriptase infected in human MT4 cells after 5 days by MTT assay; type: functional, organism-based; conditions: Human immunodeficiency virus 1, HXB2, MT4, 120 h
How it was run: (§1)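 Mutant viruses were made by recombining the mutant PR-RT sequence into a PR-RT-deleted HIV-1 HXB2 proviral clone. MT4 cells were grown in RPMI 1640 with 10% FCS and antibiotics. Virus at 200 CCID50/well and 30000 cells/well were incubated with varied compound concentrations for 5 days at 37 °C, 5% CO2. MTT viability gave IC50, the concentration giving 50% infection versus the drug-free control.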

[2] = tested on: Human immunodeficiency virus 1; assay: Antiviral activity against HIV1 HXB2 harboring 138K mutant reverse transcriptase infected in human MT4 cells after 5 days by MTT assay; type: functional, organism-based; conditions: Human immunodeficiency virus 1, HXB2, MT4, 120 h; how it was run: as §1
[3] = tested on: Human immunodeficiency virus 1; assay: Antiviral activity against HIV1 HXB2 harboring 190S mutant reverse transcriptase infected in human MT4 cells after 5 days by MTT assay; type: functional, organism-based; conditions: Human immunodeficiency virus 1, HXB2, MT4, 120 h; how it was run: as §1
[4] = Selectivity index, ratio of CC50 for human MT4 cells to IC50 for HIV-1 LAI harboring wild type reverse transcriptase infected in human MT4 cells; type: functional
How it was run: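 Cytotoxicity was measured in mock-infected MT4 cultures (30000 cells/well) given the same compound concentration range, run in parallel with the infected cultures for 5 days at 37 °C, 5% CO2, with MTT viability. CC50 was the concentration reducing viability by 50% versus the drug-free control. SI was CC50 divided by IC50 against HIV-1 LAI.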

[5] = tested on: Human immunodeficiency virus 1; assay: Antiviral activity against HIV1 HXB2 harboring 101E and K103N mutant reverse transcriptase infected in human MT4 cells after 5 days by MTT assay; type: functional, organism-based; conditions: Human immunodeficiency virus 1, HXB2, MT4, 120 h; how it was run: as §1
[6] = tested on: Human immunodeficiency virus 1; assay: Antiviral activity against HIV1 HXB2 harboring 179E mutant reverse transcriptase infected in human MT4 cells after 5 days by MTT assay; type: functional, organism-based; conditions: Human immunodeficiency virus 1, HXB2, MT4, 120 h; how it was run: as §1
[7] = tested on: Human immunodeficiency virus 1; assay: Ratio of compound IC50 to efavirenz IC50 for HIV1 HXB2 harboring Y181C mutant reverse transcriptase infected in human MT4 cells; type: functional
[8] = tested on: Human immunodeficiency virus 1; assay: Antiviral activity against HIV1 HXB2 harboring 106A mutant reverse transcriptase infected in human MT4 cells after 5 days by MTT assay; type: functional, organism-based; conditions: Human immunodeficiency virus 1, HXB2, MT4, 120 h; how it was run: as §1
[9] = tested on: Human immunodeficiency virus 1; assay: Antiviral activity against HIV1 HXB2 harboring 227L and 106A mutant reverse transcriptase infected in human MT4 cells after 5 days by MTT assay; type: functional, organism-based; conditions: Human immunodeficiency virus 1, HXB2, MT4, 120 h; how it was run: as §1
[10] = tested on: Human immunodeficiency virus 1; assay: Ratio of efavirenz IC50 to compound IC50 for HIV1 HXB2 harboring K103N mutant reverse transcriptase infected in human MT4 cells; type: functional
[11] = tested on: Human immunodeficiency virus 1; assay: Antiviral activity against HIV1 HXB2 harboring 101E mutant reverse transcriptase infected in human MT4 cells after 5 days by MTT assay; type: functional, organism-based; conditions: Human immunodeficiency virus 1, HXB2, MT4, 120 h; how it was run: as §1
[12] = tested on: Human immunodeficiency virus 1; assay: Antiviral activity against HIV1 HXB2 harboring 100I mutant reverse transcriptase infected in human MT4 cells after 5 days by MTT assay; type: functional, organism-based; conditions: Human immunodeficiency virus 1, HXB2, MT4, 120 h; how it was run: as §1
[13] = tested on: Human immunodeficiency virus 1; assay: Ratio of efavirenz IC50 to compound IC50 for HIV1 HXB2 harboring Y188L mutant reverse transcriptase infected in human MT4 cells; type: functional
[14] = tested on: Human immunodeficiency virus 1; assay: Antiviral activity against HIV1 HXB2 harboring 190A mutant reverse transcriptase infected in human MT4 cells after 5 days by MTT assay; type: functional, organism-based; conditions: Human immunodeficiency virus 1, HXB2, MT4, 120 h; how it was run: as §1
[15] = tested on: Human immunodeficiency virus 1; assay: Antiviral activity against HIV-1 LAI harboring wild type reverse transcriptase infected in human MT4 cells after 5 days by MTT assay; type: functional, organism-based; conditions: Human immunodeficiency virus 1, LAI, MT4, 120 h
How it was run: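 MT4 cells were kept in RPMI 1640 with 10% fetal calf serum and antibiotics at 37 °C, 5% CO2. A range of compound concentrations was incubated with HIV-1 LAI at 200 CCID50/well and 30000 MT4 cells/well for 5 days at 37 °C. Cell viability was read by MTT, and IC50 was the concentration giving 50% infection versus the drug-free control.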

[16] = tested on: Human immunodeficiency virus 1; assay: Antiviral activity against HIV1 HXB2 harboring K103N mutant reverse transcriptase infected in human MT4 cells after 5 days by MTT assay; type: functional, organism-based; conditions: Human immunodeficiency virus 1, HXB2, MT4, 120 h; how it was run: as §1
[17] = tested on: Human immunodeficiency virus 1; assay: Antiviral activity against HIV1 HXB2 harboring Y188L mutant reverse transcriptase infected in human MT4 cells after 5 days by MTT assay; type: functional, organism-based; conditions: Human immunodeficiency virus 1, HXB2, MT4, 120 h; how it was run: as §1
[18] = tested on: Human immunodeficiency virus 1; assay: Antiviral activity against HIV1 HXB2 harboring K103N and Y181C mutant reverse transcriptase infected in human MT4 cells after 5 days by MTT assay; type: functional, organism-based; conditions: Human immunodeficiency virus 1, HXB2, MT4, 120 h; how it was run: as §1
[19] = tested on: Human immunodeficiency virus 1; assay: Antiviral activity against HIV1 HXB2 harboring Y181C mutant reverse transcriptase infected in human MT4 cells after 5 days by MTT assay; type: functional, organism-based; conditions: Human immunodeficiency virus 1, HXB2, MT4, 120 h; how it was run: as §1
[20] = tested on: Human immunodeficiency virus 1; assay: Antiviral activity against HIV1 HXB2 harboring 100I and K103N mutant reverse transcriptase infected in human MT4 cells after 5 days by MTT assay; type: functional, organism-based; conditions: Human immunodeficiency virus 1, HXB2, MT4, 120 h; how it was run: as §1
[21] = tested on: Human immunodeficiency virus 1; assay: Ratio of efavirenz IC50 to compound IC50 for HIV1 HXB2 harboring 100I and K103N mutant reverse transcriptase infected in human MT4 cells; type: functional

| Structure (SMILES) | IC50 [1] [nM] | IC50 [2] [nM] | IC50 [3] [nM] | Ratio CC50/IC50 [4] | IC50 [5] [nM] | IC50 [6] [nM] | IC50 [8] [nM] | IC50 [9] [nM] | IC50 [11] [nM] | IC50 [12] [nM] | IC50 [14] [nM] | IC50 [15] [nM] | IC50 [16] [nM] | IC50 [17] [nM] | IC50 [18] [nM] | IC50 [19] [nM] | IC50 [20] [nM] | other results |
| --- | --- | --- | --- | --- | --- | --- | --- | --- | --- | --- | --- | --- | --- | --- | --- | --- | --- | --- |
| CCc1c(C)[nH]c(=O)c(I)c1Oc1cc(C)cc(C)c1 | 63.1 | 3.98 | 1.99 | 9000 | 15.8 | 1.99 | 5.01 | 398 | 6.31 | 6.31 | – | – | – | – | – | – | – | Ratio IC50 [7]: 10; Ratio IC50 [10]: 10; Ratio IC50 [13]: 3 |
| CCc1c(C)[nH]c(=O)c(N(C)C)c1Cc1cc(C)cc(C)c1 | – | – | – | 12589 | – | – | 39.8 | – | 15.8 | 50.1 | 63.1 | 7.94 | 31.6 | 251 | 794 | 100 | – | – |
| CCc1c(C)[nH]c(=O)c(N(C)C)c1C(=O)c1cc(C)cc(C)c1 | 631 | 6.31 | 3.98 | 2512 | 12.6 | 2.51 | 6.31 | 398 | 7.94 | 6.31 | 12.6 | 3.98 | 10 | 158 | 158 | 63.1 | 39.8 | – |
| Cc1cc(C)cc(Oc2c(CSCc3ccco3)c(C)[nH]c(=O)c2I)c1 | 39.8 | 1.25 | 1.25 | >79433 | 3.98 | 1 | 1.58 | 125 | 6.31 | 6.31 | 3.16 | 1.25 | 1 | 31.6 | 5.01 | 5 | 31.6 | – |
| Cc1cc(C)cc(Oc2c(CSCc3csc(C)n3)c(C)[nH]c(=O)c2I)c1 | 39.8 | – | – | >100000 | – | – | – | – | – | 3.16 | – | 1 | 1 | 7.9 | – | 6.3 | 158 | EC50 [9]: 158 nM |
| COCCSCc1c(C)[nH]c(=O)c(I)c1Oc1cc(C)cc(C)c1 | 199 | – | – | >50119 | – | – | – | 199 | – | 10 | – | 1.99 | 1.58 | 31.6 | – | 7.94 | – | – |
| Cc1cc(C)cc(Oc2c(Cn3ccnc3)c(C)[nH]c(=O)c2I)c1 | – | 11.2 | 2.2 | >50118 | 28.6 | 5.1 | 3.7 | – | 9.2 | 6.31 | 8 | 1.99 | 2.51 | 31.6 | 71.2 | 10 | 23.7 | – |
| Cc1cc(C)cc(Sc2c(CSCc3cccs3)c(C)[nH]c(=O)c2I)c1 | – | – | – | >10000 | – | – | – | – | – | – | – | 10 | 10 | 794 | – | 39.8 | – | – |
| Cc1cc(C)cc(Sc2c(Cn3cc(Br)cn3)c(C)[nH]c(=O)c2I)c1 | – | – | – | >10000 | – | – | – | – | – | – | – | 10 | 5.01 | 316 | – | 39.8 | – | – |
| Cc1cc(C)cc(Sc2c(Cn3ncnn3)c(C)[nH]c(=O)c2I)c1 | 50.1 | 2.6 | 0.3 | >158489 | 5 | 0.8 | 0.6 | 50.1 | 3.3 | 1.25 | 1 | 0.63 | 1.25 | 31.6 | 32.9 | 10 | 3.98 | – |
| CC(=O)c1c(C)cn(Cc2c(C)[nH]c(=O)c(I)c2Sc2cc(C)cc(C)c2)c1C | – | – | – | 5012 | – | – | – | – | – | – | – | 10 | 50.1 | 199 | – | 63 | – | – |
| Cc1cc(C)cc(Oc2c(Cn3cnnn3)c(C)[nH]c(=O)c2I)c1 | 2.6 | 3.9 | 0.4 | >100000 | 4.6 | 1.4 | 2 | 3.8 | 4 | 4 | 3.7 | 0.79 | 1.4 | 10.3 | 17.4 | 5.9 | 4.7 | – |
| CCSCc1c(C)[nH]c(=O)c(I)c1Oc1cc(C)cc(C)c1 | 199 | 25.1 | 10 | >79433 | 19.9 | 10 | 7.94 | 125 | 19.9 | 7.94 | 19.9 | 1.25 | 6.3 | 31.6 | 19.9 | 6.3 | 15.8 | – |
| Cc1cc(C)cc(Oc2c(CN3CCN(C(=O)c4ccco4)CC3)c(C)[nH]c(=O)c2I)c1 | – | – | – | 1585 | – | – | – | – | – | – | – | 10 | 25.1 | 158 | – | 125 | – | – |
| Cc1cc(C)cc(Oc2c(Cn3cnc(C#N)c3C#N)c(C)[nH]c(=O)c2I)c1 | – | – | – | >10000 | – | – | – | – | – | – | – | 10 | 31.6 | 1000 | – | 199 | – | – |
| Cc1cc(C)cc(Sc2c(Cn3cnnn3)c(C)[nH]c(=O)c2I)c1 | 31.6 | 1.1 | 0.2 | >79433 | 1 | 0.8 | 0.5 | 39.8 | 1.4 | 0.79 | 0.9 | 1.25 | 0.31 | 15.8 | 6.8 | 7.9 | 1.25 | Ratio IC50 [21]: 1000 |
| O=C1Nc2ccc(Cl)cc2[C@@](C#CC2CC2)(C(F)(F)F)O1 [EFAVIRENZ] | – | – | 251 | – | – | 5.01 | – | 25.1 | 6.3 | – | 10 | – | – | – | – | – | – | – |
| Cc1ccnc2c1NC(=O)c1cccnc1N2C1CC1 [NEVIRAPINE] | 135 | 51 | 44 | – | – | 195 | – | 163 | – | – | – | – | – | 100000 | 100000 | 10000 | – | – |
